Results reported in ChEMBL document CHEMBL4619737, “Influence of side-chain changes on histone deacetylase inhibitory and cytotoxicity activities of curcuminoid derivatives” (Bioorg Med Chem Lett, 2020).
Values after ≈ are worked out from the molar mass of the structure shown. Active and inactive are the calls of the source. No cut-off for these calls is given here.

Key:
[1] = tested on: MCF7; assay: Antiproliferative activity against human MCF7 cells incubated for 72 hrs by MTT assay; assay type: functional, cell-based; settings: MCF7, 72 h
[2] = tested on: MCF7; assay: Antiproliferative activity against human MCF7 cells incubated for 24 hrs by MTT assay; assay type: functional, cell-based; settings: MCF7, 24 h
[3] = tested on: HCT-116; assay: Antiproliferative activity against human HCT116 cells incubated for 24 hrs by MTT assay; assay type: functional, cell-based; settings: HCT-116, 24 h
[4] = molecular target: T1, Histone deacetylase 8 (Homo sapiens, UniProt Q9BY41); assay: Inhibition of HDAC8 (unknown origin)
T1 sequence (Q9BY41 whole entry): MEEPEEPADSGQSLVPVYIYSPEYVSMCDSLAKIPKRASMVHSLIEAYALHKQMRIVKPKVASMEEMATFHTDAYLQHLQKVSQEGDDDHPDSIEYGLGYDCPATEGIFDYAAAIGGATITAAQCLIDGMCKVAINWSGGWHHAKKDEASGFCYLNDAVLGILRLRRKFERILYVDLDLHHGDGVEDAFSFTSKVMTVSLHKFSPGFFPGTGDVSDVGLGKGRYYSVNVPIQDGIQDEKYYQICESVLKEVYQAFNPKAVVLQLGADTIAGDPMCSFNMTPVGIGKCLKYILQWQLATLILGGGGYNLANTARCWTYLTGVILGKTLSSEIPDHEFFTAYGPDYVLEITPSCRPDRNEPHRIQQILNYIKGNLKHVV

[5] = tested on: HCT-116; assay: Antiproliferative activity against human HCT116 cells incubated for 48 hrs by MTT assay; assay type: functional, cell-based; settings: HCT-116, 48 h
[6] = tested on: MCF7; assay: Antiproliferative activity against human MCF7 cells incubated for 48 hrs by MTT assay; assay type: functional, cell-based; settings: MCF7, 48 h
[7] = tested on: Vero; assay: Cytotoxicity against African green monkey Vero cells assessed as reduction in cell viability incubated for 48 hrs by MTT assay; assay type: cell-based; settings: Chlorocebus sabaeus
[8] = tested on: Vero; assay: Cytotoxicity against African green monkey Vero cells assessed as reduction in cell viability incubated for 24 hrs by MTT assay; assay type: cell-based; settings: Chlorocebus sabaeus
[9] = molecular target: Histone deacetylase 1 (Homo sapiens, UniProt Q13547); assay: Inhibition of HDAC1 (unknown origin)
Sequence of Histone deacetylase 1 (Q13547 whole entry): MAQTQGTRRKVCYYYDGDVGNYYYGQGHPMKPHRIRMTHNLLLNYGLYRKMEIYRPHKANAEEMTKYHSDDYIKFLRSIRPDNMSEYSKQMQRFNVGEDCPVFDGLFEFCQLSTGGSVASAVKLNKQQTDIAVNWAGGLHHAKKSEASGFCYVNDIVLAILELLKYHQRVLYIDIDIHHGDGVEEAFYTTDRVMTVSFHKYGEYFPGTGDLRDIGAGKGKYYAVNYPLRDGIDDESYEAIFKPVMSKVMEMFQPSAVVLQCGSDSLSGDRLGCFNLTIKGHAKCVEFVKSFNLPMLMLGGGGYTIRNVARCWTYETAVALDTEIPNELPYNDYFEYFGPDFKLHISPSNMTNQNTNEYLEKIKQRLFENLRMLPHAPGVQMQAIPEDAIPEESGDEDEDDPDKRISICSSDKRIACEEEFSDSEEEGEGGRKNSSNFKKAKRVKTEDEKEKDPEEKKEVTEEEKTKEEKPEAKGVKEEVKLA

[10] = molecular target: Histone deacetylase 2 (Homo sapiens, UniProt Q92769); assay: Inhibition of HDAC2 (unknown origin)
Sequence of Histone deacetylase 2 (Q92769 whole entry): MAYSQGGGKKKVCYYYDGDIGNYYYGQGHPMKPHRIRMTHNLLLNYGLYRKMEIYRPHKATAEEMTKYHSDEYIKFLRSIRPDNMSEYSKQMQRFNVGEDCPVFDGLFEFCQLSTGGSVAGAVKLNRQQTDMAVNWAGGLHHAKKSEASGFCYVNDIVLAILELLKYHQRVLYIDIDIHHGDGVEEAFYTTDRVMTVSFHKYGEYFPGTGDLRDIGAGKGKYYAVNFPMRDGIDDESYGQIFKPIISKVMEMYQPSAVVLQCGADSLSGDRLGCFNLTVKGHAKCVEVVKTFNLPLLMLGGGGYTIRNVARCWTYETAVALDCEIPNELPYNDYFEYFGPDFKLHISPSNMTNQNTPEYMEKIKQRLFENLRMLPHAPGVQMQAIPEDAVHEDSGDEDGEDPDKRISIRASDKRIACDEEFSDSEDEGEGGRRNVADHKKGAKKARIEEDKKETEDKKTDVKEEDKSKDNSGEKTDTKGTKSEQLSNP

[11] = tested on: HeLa; assay: Antiproliferative activity against human HeLa cells incubated for 72 hrs by MTT assay; assay type: functional, cell-based
[12] = tested on: HeLa; assay: Antiproliferative activity against human HeLa cells incubated for 24 hrs by MTT assay; assay type: functional, cell-based
[13] = tested on: Vero; assay: Cytotoxicity against African green monkey Vero cells assessed as reduction in cell viability incubated for 72 hrs by MTT assay; assay type: cell-based; settings: Chlorocebus sabaeus
[14] = tested on: HeLa; assay: Antiproliferative activity against human HeLa cells incubated for 48 hrs by MTT assay; assay type: functional, cell-based
[15] = tested on: HCT-116; assay: Antiproliferative activity against human HCT116 cells incubated for 72 hrs by MTT assay; assay type: functional, cell-based; settings: HCT-116, 72 h
[16] = molecular target: Histone deacetylase; assay: Inhibition of HDAC in human HeLa cell nuclear extract using fluor-de-lys as substrate by spectrofluorometric analysis; assay type: cell-free
[17] = molecular target: Histone deacetylase (Homo sapiens) (UniProt Q13547+O15379+Q9UBN7+Q92769+Q9UQL6+Q8WUI4+Q9BY41+Q96DB2+P56524+Q9UKV0+Q969S8); assay: Inhibition of HDAC in human HCT116 cells assessed as accumulation of acetylated histone H3 levels at 40 ug/ml incubated for 24 hrs by Western blot analysis; assay type: cell-based; settings: HCT-116
In short: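 HCT116 cells exposed for 24 h to compound at 10–60 μg/mL, with a 1:1 (v/v) absolute ethanol/DMSO vehicle control. Cells were harvested, and extracted proteins were separated by SDS-PAGE. Acetylated H3 was detected by immunoblotting with ERK1/2 as the loading control. Band intensities were quantified by densitometry and expressed as fold relative to the internal control.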

| SMILES | IC50 [1] [µg/mL] | IC50 [2] [µg/mL] | IC50 [3] [µg/mL] | Ki [4] [µM] | IC50 [5] [µg/mL] | IC50 [6] [µg/mL] | IC50 [7] [µg/mL] | IC50 [8] [µg/mL] | Ki [9] [nM] | Ki [10] [nM] | IC50 [11] [µg/mL] | IC50 [12] [µg/mL] | IC50 [13] [µg/mL] | IC50 [14] [µg/mL] | IC50 [15] [µg/mL] | IC50 [16] [µM] | inhibition [17] |
| --- | --- | --- | --- | --- | --- | --- | --- | --- | --- | --- | --- | --- | --- | --- | --- | --- | --- |
| CCC(C)Oc1ccc(/C=C/C(=O)/C=C(O)/C=C/c2ccc(OC(C)CC)c(OC)c2)cc1OC (centres undefined) | 13.9 (≈ 28.9 µM) | > 100 | 28.7 (≈ 59.7 µM) | 10.2 | 10.8 (≈ 22.5 µM) | 42.1 (≈ 87.6 µM) | > 100 | > 100 | 20700 | 7470 | 10.2 (≈ 21.2 µM) | > 100 | > 100 | 17.5 (≈ 36.4 µM) | 7.89 (≈ 16.4 µM) | – | – |
| COc1cc(/C=C/C(=O)/C=C(O)/C=C/c2ccc(OCC(=O)O)c(OC)c2)ccc1OCC(=O)O | > 100 | > 100 | > 100 | 14.2 | > 100 | > 100 | > 100 | > 100 | 1960 | 3990 | > 100 | > 100 | > 100 | > 100 | > 100 | – | – |
| CCC(C)Oc1ccc(/C=C/C(O)=C/C(=O)/C=C/c2ccc(O)c(OC)c2)cc1 (centres undefined) | 18.1 (≈ 45.8 µM) | > 100 | 43.6 (≈ 111 µM) | 3.6 | 8.53 (≈ 21.6 µM) | 46.3 (≈ 117 µM) | > 100 | > 100 | 2500 | 1060 | 9.33 (≈ 23.7 µM) | 55.2 (≈ 140 µM) | > 100 | 14 (≈ 35.6 µM) | 7.33 (≈ 18.6 µM) | – | – |
| COc1cc(/C=C/C(=O)CC(=O)/C=C/c2ccc(O)c(OC)c2)ccc1O [CURCUMIN] | 2.03 (≈ 5.51 µM) | 2.94 (≈ 7.98 µM) | 3.83 (≈ 10.4 µM) | – | 2.67 (≈ 7.25 µM) | 2.08 (≈ 5.65 µM) | 17.9 (≈ 48.5 µM) | 25 (≈ 67.9 µM) | – | – | 3.56 (≈ 9.66 µM) | 5.39 (≈ 14.6 µM) | 11 (≈ 29.8 µM) | 3.57 (≈ 9.69 µM) | 2.4 (≈ 6.51 µM) | – | – |
| COc1cc(CNC(=O)CCCCC(O)CC(C)C)ccc1O (centres undefined) | – | – | – | – | – | – | – | – | – | – | – | – | – | – | – | 72 | – |
| COc1cc(/C=C/C(=O)/C=C(O)/C=C/c2ccc(OC(C)C(N)=O)c(OC)c2)ccc1OC(C)C(N)=O (centres undefined) | 30.7 (≈ 60.2 µM) | 51.4 (≈ 101 µM) | 27.9 (≈ 54.7 µM) | 0.88 | 23.7 (≈ 46.4 µM) | 38.3 (≈ 75.1 µM) | 25.6 (≈ 50.1 µM) | > 100 | 936 | 550 | 19.6 (≈ 38.3 µM) | 32.3 (≈ 63.3 µM) | 18.7 (≈ 36.5 µM) | 25.8 (≈ 50.5 µM) | 14.6 (≈ 28.6 µM) | – | Active |
